Reference: ChEMBL document CHEMBL1159071, “Discovery of 4-(5-methyloxazolo[4,5-b]pyridin-2-yl)-1,4-diazabicyclo[3.2.2]nonane (CP-810,123), a novel alpha 7 nicotinic acetylcholine receptor agonist for the treatment of cognitive disorders in schizophrenia: synthesis, SAR development, and in vivo efficacy in cognition models” (J Med Chem, 2010)
The source made the active and inactive calls. The rule behind the calls is not given here.

Assays:
[1] = target: T1, 5-hydroxytryptamine receptor 3A (Homo sapiens, UniProt P46098); assay: […] at human 5HT3 receptor expressed in human skin epithelial cells assessed as stimulation of calcium flux by FLIPR assay; format: functional, cell-based, Epithelial cell
T1 sequence (P46098 whole entry): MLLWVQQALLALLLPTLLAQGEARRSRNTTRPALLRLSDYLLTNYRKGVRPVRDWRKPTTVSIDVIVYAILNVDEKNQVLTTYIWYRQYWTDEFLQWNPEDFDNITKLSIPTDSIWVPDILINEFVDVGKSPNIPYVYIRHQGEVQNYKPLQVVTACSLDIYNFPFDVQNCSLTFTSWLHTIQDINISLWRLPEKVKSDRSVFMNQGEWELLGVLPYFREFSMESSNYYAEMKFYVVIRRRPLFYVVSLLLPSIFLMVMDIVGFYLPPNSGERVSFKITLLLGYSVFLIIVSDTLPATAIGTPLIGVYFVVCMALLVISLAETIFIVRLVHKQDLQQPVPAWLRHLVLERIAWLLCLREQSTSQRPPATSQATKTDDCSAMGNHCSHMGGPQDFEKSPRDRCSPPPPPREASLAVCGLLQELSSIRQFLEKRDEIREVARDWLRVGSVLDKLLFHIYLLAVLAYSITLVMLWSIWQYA
Summary of the method: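 Human 5-HT3A stably in human skin epithelial cells, plated 15 000 cells/well 2 days ahead; loaded 1 h at 37 °C with Fluo-4 (8 μM final), washed into HBSS with 20 mM Tris-HEPES, 1 μM atropine, 4 mM Ca2+, pH 7.4. Compound added 2 min, then 5-HT challenge (250 nM final) 2 min; FLIPR calcium read.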

CHO = assay: Toxicity in CHO cells assessed as induction of DNA fragments by in vitro micronucleus assay; format: cell-based, Cricetulus griseus; conditions: chinese hamster
[2] = target: Neuronal acetylcholine receptor subunit alpha-7 (Homo sapiens, UniProt P36544); assay: Displacement of [125I]BTX from human alpha7 nicotinic acetylcholine receptor expressed in IMR32 cells; format: cell-based, IMR-32
Neuronal acetylcholine receptor subunit alpha-7, sequence (P36544 whole entry): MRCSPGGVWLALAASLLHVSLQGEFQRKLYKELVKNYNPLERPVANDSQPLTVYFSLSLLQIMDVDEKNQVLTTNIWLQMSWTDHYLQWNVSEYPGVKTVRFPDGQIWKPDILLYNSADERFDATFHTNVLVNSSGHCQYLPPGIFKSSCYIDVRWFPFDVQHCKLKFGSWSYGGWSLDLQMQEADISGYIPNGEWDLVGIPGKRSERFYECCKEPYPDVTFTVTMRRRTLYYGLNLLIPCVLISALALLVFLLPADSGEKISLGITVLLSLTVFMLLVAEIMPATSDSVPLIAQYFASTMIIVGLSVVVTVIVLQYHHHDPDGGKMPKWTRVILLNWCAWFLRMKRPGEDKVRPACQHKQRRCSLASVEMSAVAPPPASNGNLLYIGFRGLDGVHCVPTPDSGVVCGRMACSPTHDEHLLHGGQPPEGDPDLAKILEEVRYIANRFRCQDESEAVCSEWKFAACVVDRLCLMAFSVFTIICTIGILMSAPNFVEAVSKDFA
Summary of the method: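 Human α7 nAChR in IMR-32 cells, [125I]BTX radioligand. Six-point concentration-response curve, run in triplicate and averaged.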

[3] = Lipophilicity, log D at pH 7.4; format: physicochemical; conditions: buffer
[4] = Aqueous solubility of the compound; format: physicochemical; conditions: buffer
[5] = Permeability from apical to basolateral side in dog MDCK cells at 2 uM; format: ADME, cell-based, Canis lupus familiaris; conditions: read-out: permeability
Summary of the method: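 MS quantification of apical-to-basolateral transfer of compound at 2 μM across contiguous MDCK cell monolayers.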

Plasma = assay: Fraction unbound in rat plasma; format: ADME, cell-free
[6] = Ratio of drug level in brain to plasma of rat at 1 mg/kg, sc after 40 mins; conditions: brain and plasma
[7] = target: T2, Muscarinic acetylcholine receptor M1 (Homo sapiens, UniProt P11229); assay: Inhibition of muscarinic M1 receptor
T2 sequence (P11229 whole entry): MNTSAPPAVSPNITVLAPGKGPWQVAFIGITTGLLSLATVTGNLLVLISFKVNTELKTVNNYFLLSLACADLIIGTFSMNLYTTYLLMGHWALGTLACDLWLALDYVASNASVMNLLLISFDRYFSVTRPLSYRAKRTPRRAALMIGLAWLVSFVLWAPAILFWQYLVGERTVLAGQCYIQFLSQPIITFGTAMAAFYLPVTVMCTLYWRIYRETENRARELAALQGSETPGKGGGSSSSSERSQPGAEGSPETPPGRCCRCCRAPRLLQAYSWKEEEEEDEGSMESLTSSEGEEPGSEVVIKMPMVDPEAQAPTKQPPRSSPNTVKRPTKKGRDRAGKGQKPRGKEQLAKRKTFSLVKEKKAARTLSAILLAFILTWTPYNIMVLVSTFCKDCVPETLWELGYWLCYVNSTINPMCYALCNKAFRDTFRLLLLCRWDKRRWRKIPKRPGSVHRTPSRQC

[8] = target: Muscarinic acetylcholine receptor M3 (Homo sapiens, UniProt P20309); assay: Inhibition of muscarinic M3 receptor
Muscarinic acetylcholine receptor M3, sequence (P20309 whole entry): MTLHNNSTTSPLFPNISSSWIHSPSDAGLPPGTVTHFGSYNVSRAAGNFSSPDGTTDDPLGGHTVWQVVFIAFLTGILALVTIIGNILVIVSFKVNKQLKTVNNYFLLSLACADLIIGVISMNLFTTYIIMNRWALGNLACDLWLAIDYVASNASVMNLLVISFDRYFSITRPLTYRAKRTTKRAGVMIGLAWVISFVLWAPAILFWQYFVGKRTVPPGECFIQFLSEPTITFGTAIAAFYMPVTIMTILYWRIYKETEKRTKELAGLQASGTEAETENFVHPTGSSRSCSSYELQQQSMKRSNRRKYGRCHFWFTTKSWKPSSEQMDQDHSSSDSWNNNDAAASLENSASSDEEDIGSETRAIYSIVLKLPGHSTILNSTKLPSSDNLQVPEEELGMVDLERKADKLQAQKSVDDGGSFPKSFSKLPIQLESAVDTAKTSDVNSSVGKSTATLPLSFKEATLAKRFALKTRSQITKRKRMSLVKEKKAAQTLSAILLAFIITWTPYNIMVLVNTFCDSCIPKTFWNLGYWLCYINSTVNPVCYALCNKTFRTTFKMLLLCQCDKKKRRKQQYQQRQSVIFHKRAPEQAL

[9] = target: T3, Muscarinic acetylcholine receptor M5 (Homo sapiens, UniProt P08912); assay: Inhibition of muscarinic M5 receptor
T3 sequence (P08912 whole entry): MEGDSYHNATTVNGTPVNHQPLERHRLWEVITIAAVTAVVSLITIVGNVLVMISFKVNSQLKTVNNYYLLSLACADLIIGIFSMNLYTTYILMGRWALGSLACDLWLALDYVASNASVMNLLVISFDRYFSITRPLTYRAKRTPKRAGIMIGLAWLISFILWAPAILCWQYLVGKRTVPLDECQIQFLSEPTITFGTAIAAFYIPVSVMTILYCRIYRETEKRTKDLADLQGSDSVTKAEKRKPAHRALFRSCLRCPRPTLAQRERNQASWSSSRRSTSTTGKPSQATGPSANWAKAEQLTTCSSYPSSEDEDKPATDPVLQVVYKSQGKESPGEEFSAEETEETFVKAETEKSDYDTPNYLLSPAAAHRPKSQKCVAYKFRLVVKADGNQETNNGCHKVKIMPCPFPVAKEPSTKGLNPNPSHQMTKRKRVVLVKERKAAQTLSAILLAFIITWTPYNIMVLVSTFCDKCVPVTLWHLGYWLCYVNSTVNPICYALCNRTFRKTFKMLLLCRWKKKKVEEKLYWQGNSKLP

Rattus norvegicus [10] = assay: Cognitive enhancement in Sprague-Dawley rat assessed as reversal of amphetamine-induced auditory sensory gating deficit at 0.03 mg/kg, sc; format: functional, organism-based; design: dose 0.03 mg/kg
Summary of the method: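 Male Sprague-Dawley rats (250-300 g) under chloral hydrate (400 mg/kg ip), femoral vein cannulated. CA3 hippocampal field potential recorded; auditory-evoked responses averaged over 50 stimulus pairs at 10 s interstimulus interval. Gating disrupted by d-amphetamine 1 mg/kg iv; compound sc. Read-out is reversal of the amphetamine deficit; PBS vehicle; two-tailed paired t-test.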

Rattus norvegicus [11] = assay: Free plasma concentration in Sprague-Dawley rat auditory sensory gating deficit model at 0.3 mg/kg, sc after 40 mins; format: functional; conditions: route subcutaneous
Summary of the method: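 Rats given 0.3 mg/kg sc; free plasma concentration measured about 40 min after dosing.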

Rattus norvegicus [12] = assay: Cognitive enhancement in Sprague-Dawley rat assessed as improvement of scopolamine-impaired performance at 1 mg/kg, sc administered 30 mins before scopolamine challenge by novel object recognition assay; format: functional, organism-based; design: dose 1 mg/kg
Summary of the method: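 Rats habituated to the arena 3 min on day 1. Next day, 10-15 per group dosed sc with vehicle or compound, then 30 min later vehicle or (-)-scopolamine 0.2 mg/kg sc. After 30 min more, two identical objects shown 3 min; 2.5 h later one novel and one familiar object for 3 min. Exploration time per object, mean ± SEM.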

In the case of `Cc1ccc2oc(N3CCN4CCC3CC4)nc2n1`, the IC50 [1] is reported as 0.005 µM, the Activity (CHO) is reported as “Non-toxic” and the Ki [2] is reported as 0.0164 µM. The logD [3] was 0.36, the solubility [4] was over 2400 µg/mL and the Papp A→B at 2 µM [5] was 18 ×10⁻⁶ cm/s. For the same compound, the Fu (Plasma) was 0.78%, the Kp at 40 min [6] was 1.5 and the Ki [7] was 14 µM. For the same compound, the Ki [8] was 8.3 µM, the Ki [9] was 5.2 µM and the Activity (Rattus norvegicus [10]) was “Active”. For the same compound, the “Cp(f)” value (Rattus norvegicus [11]) was 326 nM and the Activity (Rattus norvegicus [12]) was “Active”.
